Source: PubChem (several laboratories)
Yeast growth inh: growth inhibitors of yeast BB579 in restrictive medium, primary screen, yeast lifespan-shortening project, S. cerevisiae; OD615, 48 h; inhibition, % at 10 µM; actives 0.51% (n = 140,000); AID 804, 2007;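 active means inhibition above a set limit, 3 SD over the mean compound inhibition, cut at about 44% in these data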
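Detection: OD615 turbidity measurement; Material: Saccharomyces cerevisiae DeaD strain BB579, replicative lifespan model yeast; Timing: 48 h exposure, 30 °C; Doses: single 10 µM dose; Medium: CSMM-D restrictive synthetic medium containing dextrose (glucose); Controls: amphotericin B at 10 µg/mL as positive control.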
RAM network inh: inhibitors of the yeast RAM network, primary screen, dse1pr::URA3 reporter, 5-FOA selection; S. cerevisiae dse1pr::URA3 reporter, 5-FOA growth OD615, 2 d; analog-sensitive cbk1-as2 kinase mutant strain; inhibition, % at 50 µM; actives 1.8% (n = 190,000); AID 868, 2007;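 active means inhibition above a set limit, 3 SD over mean compound inhibition, cut at about 8.4% in these data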;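 further: 0% = DMSO-only wells with no growth and 100% = 10 µM 1-NA-PP1 full growth; inhibition rescues growth on 5-FOA so higher OD means more RAM inhibition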
Measles CPE: compounds protecting cells from measles virus cytopathic effect, primary screen, measles RdRp inhibitor project, single point, MLSMR library, absorbance; Measles virus-infected cells, CPE protection; protection (pct of control), % at 4 µM; actives 1.5% (n = 140,000); AID 841, 2007; in the data active means protection mostly above about 24%, no sharp cut-off; inactive means mostly below about 26%
Yeast lifespan up: compounds extending yeast replicative lifespan, primary screen, S. cerevisiae, OD615; S. cerevisiae growth with nicotinamide; deaD strain in restrictive glucose medium; inhibition of the nicotinamide effect, % at 10 µM; actives 0.68% (n = 130,000); AID 775, 2007;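 active means inhibition above a set limit, placed 3 SD over the median of all compounds, cut at about 26% in these data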;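 further: 0% = nicotinamide-treated wells and 100% = cells grown without nicotinamide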
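assay system = DeaD-strain S. cerevisiae | measured by = absorbance at 615 nm | probe or stimulus = nicotinamide 1.5 mM | buffer or medium = CSMM-D glucose medium, restrictive | times = 48 h at 30 °C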
Starred values were filed as active, the others as inactive; nt = no result shown. Compounds with a hit are over-represented: about 3.8% of the library has one in this group of screens.

SMILES	Yeast growth inh	RAM network inh	Measles CPE	Yeast lifespan up
CCOc1ccc(C(=O)N2CCCC2)cc1OC	-28	1	33*	-3
Brc1cc2c(cc1Cn1c(-c3cncs3)nc3ccccc31)OCO2	-45	10*	6	23
O=C(Cc1ccc(S(=O)(=O)N2CCOCC2)s1)Nc1ccc2c(c1)CCC2	-50	9.4*	4	-4
O=S(=O)(c1ccc(S(=O)(=O)N2CCCC2)cc1)N1CCCCCC1	-35	-1	14	-8
Cc1cccc(NC(=O)c2c(O)c3cccc4c3n(c2=O)CCC4)n1	-72	0	22	74*
Cc1cc(S(=O)(=O)N(Cc2ccc(C(C)(C)C)cc2)Cc2cccs2)ccc1-n1cnnn1	-18	9.3*	5	4
COC(=O)c1ccc(C(=O)OC)c(NC(=O)CSc2cccc[n+]2[O-])c1	99*	-1	7	-29
C/C(N)=C(/C#N)C(=O)COC(=O)[C@@H](NC(=O)c1ccccc1Cl)C(C)C	nt	2	nt	nt
CCN=c1scc(-c2ccc(F)cc2)n1/N=C/c1ccccn1	nt	-1	nt	nt
OCCNCCCCOc1ccc(F)cc1	-9	2	48*	-14
O=C(Nc1nnc(CCS(=O)(=O)c2ccc3ccccc3c2)s1)c1ccc([N+](=O)[O-])cc1	-28	8.4*	3	5
O=c1nc(SCc2cccc(C(F)(F)F)c2)nc2ccccn12	nt	1	nt	nt
COc1ccccc1NC(=O)Nc1ccc(Cl)c(S(=O)(=O)Nc2ccccc2OC)c1	-24	8.4*	12	2
N/C(=N\c1nc2c(c(=O)[nH]1)CCCC2)Nc1ccccc1	-12	2	4	-7
Cc1ccc(/C=C(\C#N)C(=O)Nc2ccccn2)o1	nt	-2	nt	nt
CCCC(=O)Nc1nc2ccc(OC)cc2s1	-29	0	8	-8
Cc1cc(C)cc(N=Cc2ccc([N+](=O)[O-])s2)c1	100*	-1	18	-11
Cc1nc(Cl)sc1C(=O)Nc1cccc(Cl)c1C	-17	4	6	0
CC(C)NS(=O)(=O)c1ccc(OCC(=O)N2CCCC2)cc1	-26	2	3	nt
CCN(c1ccccc1)S(=O)(=O)c1ccc(Cl)c(NC(=O)Nc2ccc(Cl)cc2C#N)c1	-46	4	7	4
CCCCn1cnc(C(=O)OCC)c1N	-38	1	4	4
N#Cc1cc2c(=O)n3ccccc3nc2n(-c2ccccc2Cl)c1=O	nt	2	nt	nt
O=c1c2c3c(sc2n2cnnc2n1CCc1ccccc1)CCCC3	-56	8.9*	9	-11
CCOc1ccccc1NC(=O)C(OC(=O)c1ccccc1O)c1ccccc1 (stereo not drawn)	-49	8.9*	11	1
CCCc1nnc(SCC(=O)N2CCCC(C)C2)n1CCOC (stereo not drawn)	nt	2	nt	nt
SMILES	Yeast growth inh	RAM network inh	Measles CPE	Yeast lifespan up
O=C(CSc1nc2ccccc2c(=O)n1Cc1ccco1)N1CCN(c2ccccc2)CC1	-5	3	45*	-3
O=C(c1ccco1)N1CCN(C(=O)C(Cc2ccccc2)NS(=O)(=O)c2cccs2)CC1 (stereo not drawn)	0	-1	24	-17
CC(N=Cc1cc([N+](=O)[O-])ccc1O)c1ccccc1 (stereo not drawn)	nt	-1	nt	nt
Cc1cc(C(=O)O)c(CSCc2cc(C(=O)O)oc2C)o1	20	0	15	-11
C=CCn1c(SCC(=O)Nc2ccc(C(=O)OC(C)C)cc2)nnc1-c1cccs1	-6	8.7*	5	-9
CCC(C)(C)n1nnnc1C(c1cc2cccc(C)c2[nH]c1=O)N1CCCC1 (stereo not drawn)	-37	-1	6	36*
CSc1ncc(Cl)c(C(=O)Nc2cccc(C)c2)n1	-37	4	4	-7
COc1ccc(S(N)(=O)=O)cc1C(=O)NCCCN1CCN(c2ccc(C)cc2)CC1	-22	0	5	58*
Cc1cc(C)c2c(c1)cc(C)c1nnc(SCC(=O)Nc3ccc(S(=O)(=O)N4CCCCC4)cc3)n12	-9	2	50*	-1
CC1(C)CC(=O)c2c(O)cc(OCc3ccc(Br)cc3)cc2O1	-45	8.7*	31	-3
NC(=O)CCC(NC(=O)c1ccc(Cl)cc1)C(=O)O (stereo not drawn)	nt	0	nt	nt
COc1ccc(N2CCN(CCNC(=O)c3c(C)cc(=O)oc3C)CC2)cc1	-15	-1	17	-7
CC1CCCCC1NS(=O)(=O)c1ccc(S(=O)(=O)NCc2ccncc2)cc1 (stereo not drawn)	4	1	39*	-12
Cc1cc(O)c(/C=N/Nc2cccc(Cl)c2)c(=O)o1	98*	-1	6	-26
CC/C(=N/OC(=O)c1cccc(C)c1)C(=O)c1cccs1	nt	0	nt	nt
CNc1oc(-c2cccc3ccccc23)nc1C#N	-33	3	5	-15
CCCNC(=O)C1CCN(c2cc(-c3ccccc3)nc3ncnn23)CC1	nt	2	nt	nt
COc1ccc(Nc2sc(C(=O)Nc3cccc(Cl)c3)c(N)c2C(=O)Nc2ccccc2OC)cc1	-23	9.7*	16	1
CCOc1ccc(NC(=S)Nc2ccc(OCc3ccccc3)cc2)cc1	-25	2	44*	3
COc1cc(NS(=O)(=O)c2ccc(NC(=O)/C=C/c3cccc([N+](=O)[O-])c3)cc2)ncn1	nt	8.9*	nt	nt
CC(=O)C1=C(c2ccccc2)NC(=O)NC1c1ccccc1OCC(=O)NCc1ccccc1 (stereo not drawn)	-1	0	14	-9
COc1ccc2[nH]c(=O)c(CN(Cc3cccnc3)C(=S)NCC3CCCO3)cc2c1 (stereo not drawn)	nt	2	nt	nt
Cc1cccc(C(=O)NNC(=O)CCC(=O)Nc2cccc(Cl)c2C)c1	7	-1	35*	-6
Cc1cc(C(=O)CCl)c(C)n1-c1c(C)n(C)n(-c2ccccc2)c1=O	nt	2	nt	nt
COc1ccc(OCC(=O)Nc2c3c(nn2C(C)(C)C)CSC3)cc1	nt	0	nt	nt
SMILES	Yeast growth inh	RAM network inh	Measles CPE	Yeast lifespan up
CSc1nc(Cl)c(Cc2ccc(OCC(C)C)cc2)c(N2CCOCC2)n1	-19	8.6*	23	4
CSCCC(NS(=O)(=O)c1ccccc1F)C(=O)OCc1ccccc1Cl (stereo not drawn)	-12	8	8	5
COC(=O)C(C)Sc1nc2c(cnn2-c2ccc(C)cc2)c(=O)[nH]1 (stereo not drawn)	-24	1	59*	-19
N/C(Cc1ccc(Cl)cc1)=N\OC(=O)c1ccccc1	96*	-1	6	-13
O=C(Nc1cc(C(F)(F)F)ccc1N1CCCCC1)c1ccco1	-4	3	13	-7
Cc1cc(C)c(N2CCN(S(=O)(=O)N3CCCCCC3)CC2)c(C)c1	-68	11*	9	-6
CCOC(=O)C1=C(O)/C(=C/c2cn(CC(=O)N3CCCC3)c3ccccc23)SC1=Nc1ccccc1	-50	9.1*	2	nt
CC(=O)Nc1ccc(S(=O)(=O)N2CCN(c3cnn(C)c(=O)c3Cl)CC2)cc1	nt	2	nt	nt
CCCOC(=O)CN1C(=O)c2ccccc2C1=O	-1	2	20*	-20
CC(C)N(C(=O)CSc1nnc(Cn2nnc3ccccc32)n1C)C(C)C	-23	2	7	-2
c1cnc2c(c1)ccc1cccnc12	99*	0	8	-9
